Assay outcomes as filed in PubChem.
SKKanGAS inh: SKKanGAS growth inhibition; 300,000 compounds, 1.3% hits; AID 1662; S. pyogenes SKKanGAS, kanamycin growth, BacTiter-Glo, 6 h; inhibition, % at 7.5 µM;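 active = mean replicate score, as percent of positive control median, at least 50; inconclusive = mean below 50 but one replicate at or above 50; inactive = mean and every replicate below 50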;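 note: strain carries kanamycin resistance gene driven by streptokinase promoter and grows in 40 µg/ml kanamycin; loss of luminescence reflects streptokinase promoter inhibition or plain growth inhibition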
ARFGAP1 inh: inhibitors of rat ARFGAP1 | AID 651572 | inhibition, % at 16.5 µM | 360,000 compounds, 0.26% hits | Q62848 | Arfgap1-stimulated ARF1 GTP hydrolysis, GDP FP detection;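 active = inhibition above a per-plate limit, mean inhibition of low control wells plus 3 SD, cut at about 25% in these data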
Target sequence (Q62848 1-136 limits assumed): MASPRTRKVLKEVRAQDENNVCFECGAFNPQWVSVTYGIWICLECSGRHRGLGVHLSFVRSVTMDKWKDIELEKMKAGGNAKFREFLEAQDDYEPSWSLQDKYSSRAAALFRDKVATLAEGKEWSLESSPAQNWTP
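System: truncated rat Arfgap1 GAP domain / Benchmarks: high control wells lacking Arfgap1, low control full reaction with DMSO / Times: compound-enzyme preincubation 20 min, reaction 120 min, detection 60 min, 25 °C / Repeats: one replicate per compound / Also added: human ARF1(Δ1-17)-GTP substrate / Measured by: Tracer-displacement fluorescence polarization with EDTA stop, 620/688 nm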
ASAP1 GAP inh: blocks human ASAP1-stimulated Arf1 GTP hydrolysis; inhibition, % at 16.5 µM; 360,000 compounds, 0.19% hits; GDP FP detection; Q9ULH1; AID 624377; in the data active = inhibition above about 25%
Target sequence (Q9ULH1 325-724 limits assumed): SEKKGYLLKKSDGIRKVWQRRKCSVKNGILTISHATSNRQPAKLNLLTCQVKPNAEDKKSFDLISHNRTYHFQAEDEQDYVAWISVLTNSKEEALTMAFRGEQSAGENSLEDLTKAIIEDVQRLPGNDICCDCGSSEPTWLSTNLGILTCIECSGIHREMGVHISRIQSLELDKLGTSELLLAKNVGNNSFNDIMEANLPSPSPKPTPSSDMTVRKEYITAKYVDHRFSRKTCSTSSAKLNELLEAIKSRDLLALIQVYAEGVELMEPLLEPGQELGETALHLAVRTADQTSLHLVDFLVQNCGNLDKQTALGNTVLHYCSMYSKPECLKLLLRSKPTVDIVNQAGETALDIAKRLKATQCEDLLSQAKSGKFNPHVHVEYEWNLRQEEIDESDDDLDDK
sPLA2-III inh: Inhibits HGIII-sPLA2 liposome hydrolysis, primary screen; Q9NZ20; QFRET BODIPY PC-A2 liposome hydrolysis, fluorescence; inhibition, % at 12.2 µM; 370,000 compounds, 0.56% hits; AID 743126;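 active = inhibition above mean plus 3 SD of compounds lying within the high and low control bounds, cut at about 19% in these data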
Calb FLC: affects C. albicans growth with fluconazole; 300,000 compounds, 0.57% hits; AID 1979; growth inhibition, % (concentration not given with the values); C. albicans CaCi-2 (fluconazole-resistant clinical isolate) + fluconazole, Alamar Blue growth, 48 h;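 active = growth inhibition above about 58% in most replicates, limit read from the data, passing the limit was not always enough; inconclusive = exactly half the replicates above a set limit; inactive = most replicates below a set limit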;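 note: all wells also contain fluconazole at 8 µg/ml as a sub-toxic cotreatment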
Large screens that a line does not name were inactive. Sampled rows, rich in hits. Any-hit rate of the full collection: about 2.3%.

N#Cc1c(NC(=S)NC(=O)Cc2cccs2)sc2c1CCCCC2	SKKanGAS inh 59
CN(C)c1ccc(O)c2c1CC1CC3[C@@H](N(C)C)C(=O)C(C(N)=O)=C(O)[C@]3(O)C(=O)C1=C2O (some centres undefined)	SKKanGAS inh 106 (no result: Calb FLC)
COC(=O)[C@H](C(C)C)N(Cc1cn(Cc2ccccc2)nn1)S(=O)(=O)c1ccc(F)cc1Br	none (no result: SKKanGAS inh, ARFGAP1 inh, ASAP1 GAP inh, Calb FLC)
CC(Oc1ccc(Br)cc1)c1nc2c3ccccc3nc(=S)n2[nH]1 (centres undefined)	SKKanGAS inh 92
O=C(/C=C/c1ccccc1)c1cc(Br)ccc(=O)c1O	SKKanGAS inh 98
CCOC(=O)c1cc(-c2ccc(OC(F)F)cc2)nc2nc(SC)[nH]c(=O)c12	Calb FLC inconclusive
Clc1ccc2nc(CNc3nc(N4CCOCC4)nc4c3ncn4-c3ccsc3)[nH]c2c1	none (no result: SKKanGAS inh, ARFGAP1 inh, ASAP1 GAP inh, Calb FLC)
CC1CCc2c(C(=O)Nc3cccc(-c4nn[nH]n4)c3)csc2C1 (centres undefined)	SKKanGAS inh 56
Cn1c(CNC(=O)CNC(=O)c2cccc(Cl)c2)cc(=O)n(C)c1=O	none
COc1cc(/C=N/Nc2ccc(F)cc2F)cc(OC)c1OC	Calb FLC 125.9
CC(C)NCC(O)Cn1c2c(c3ccccc31)CCc1c-2cnn1-c1ccccc1 (centres undefined)	sPLA2-III inh 21
COC(=O)c1cc(-c2cc3ccccc3o2)c(=O)n2c1CCC2	none (no result: SKKanGAS inh, ARFGAP1 inh, ASAP1 GAP inh, Calb FLC)
COC(=O)[C@]12C[C@H](CC(=O)N3CCN(C(=O)c4ccco4)CC3)C(=O)N(Cc3ccc(Cl)cc3Cl)C1=C[C@H](C(C)(C)C)O[C@@H]2C	none (no result: SKKanGAS inh, ARFGAP1 inh, ASAP1 GAP inh, Calb FLC)
Cc1ccc(Nc2cc(C)nn2-c2nc(C)cc(=O)[nH]2)cc1	SKKanGAS inh 92.0, Calb FLC 79.9 (no result: ARFGAP1 inh, ASAP1 GAP inh, sPLA2-III inh)
O=C(O)CN1C(=O)/C(=C\c2ccccc2OCc2ccc(Cl)cc2Cl)SC1=S	SKKanGAS inh 70.7
CCn1cc(Cl)c(C(=O)N2N=C(c3ccc4ccccc4c3)CC2c2ccccc2O)n1 (centres undefined)	SKKanGAS inh 50
Cc1ccc(C)c(C(=O)COC(=O)c2cc(Cl)nc3ccccc23)c1	SKKanGAS inh 53.6
CCCCc1c(-c2ccccc2OC)ncn1Cc1cccc(F)c1	none (no result: SKKanGAS inh, Calb FLC)
Cc1cc(C)c(-c2noc(C(=O)OC(C)(C)C)c2C(=O)OC(C)(C)C)c(C)c1	SKKanGAS inh 72
CCOC(=O)C1=C(CC)Nc2ccccc2N=C1NC(=O)Nc1ccc(Cl)c(Cl)c1	SKKanGAS inh 93.2
CC(C)C[C@H](NC1(C(=O)NCCc2c[nH]c3ccccc23)CCOCC1)C(=O)NCCCc1ccccc1	none (no result: SKKanGAS inh, ARFGAP1 inh, ASAP1 GAP inh, Calb FLC)
O=C(Cc1c[nH]c2ccccc12)Nc1ccc(Nc2cccnc2)c(-c2ccc(F)c(F)c2)c1	none (no result: SKKanGAS inh, Calb FLC)
O=C(NCc1ccco1)C(=O)NN=Cc1ccccc1O	none (no result: SKKanGAS inh, Calb FLC)
Cc1nn(C(C)C(=O)NC2C(=O)N3C(C(=O)O)=C(CSc4nnnn4C)CSC23)cc1Cl (centres undefined)	SKKanGAS inh 100.0, Calb FLC inconclusive
CC1(C(=O)Nc2cccc3cccnc23)CCN1Cc1cccc2c1OCO2 (centres undefined)	none (no result: SKKanGAS inh, Calb FLC)
CS(=O)(=O)c1ccc2nc(NC(=O)c3ccc(NS(=O)(=O)c4cccc([N+](=O)[O-])c4)cc3)sc2c1	SKKanGAS inh 61.8
COc1cccc(C2NC(=S)N(Cc3ccccc3)C(C)=C2C(C)=O)c1 (centres undefined)	none (no result: SKKanGAS inh, Calb FLC)
N=C1/C(=C/c2cccs2)C(=O)N=C2SN=C(SCc3ccccc3)N12	SKKanGAS inh 81.1
COC(=O)[C@H]1C[C@@]2(N3CCCC3)c3ccccc3N(C(=O)OC(C)(C)C)[C@H]2N1C(=O)OC(C)(C)C	none (no result: SKKanGAS inh, ARFGAP1 inh, ASAP1 GAP inh, Calb FLC)
CCc1nnc(NC(=O)CSc2ncc(-c3ccccc3)n2C)s1	Calb FLC 86
CCCCC(=O)NC(c1ccc(OC)cc1)c1ccc2cccnc2c1O (centres undefined)	none (no result: SKKanGAS inh, Calb FLC)
CC1=C(C(=O)O)N2C(=O)C(NC(=O)c3nn(C)c(C)c3Cl)C2SC1 (centres undefined)	none
CC(C)Sc1cc(N2CCCC2)nc(-c2ccc(F)cc2)n1	SKKanGAS inh 76
CCOc1ccc(/C=N/NC(=O)Cc2csc(Nc3cccc(C(F)(F)F)c3)n2)cc1	SKKanGAS inh 80.1
CCC[C@H]1[C@@H](OC(=O)NCc2cccs2)CC[C@@]23CCCN2C(=O)CCC[C@@H]13	none (no result: SKKanGAS inh, ARFGAP1 inh, ASAP1 GAP inh, Calb FLC)
COc1ccc(/C=C/c2cc(-c3ccc(C)cc3)o[n+]2C)cc1	Calb FLC 90
CC1(C)Cc2ccccc2-c2c1c(=O)n(Cc1ccccc1)c1nnnn21	SKKanGAS inh 60
Cc1ccc(C(=O)N/N=C/c2c(O)ccc3ccccc23)cn1	SKKanGAS inh 60, sPLA2-III inh 30, Calb FLC 89
CN1CCN(C(c2ccc(Cl)cc2)c2cc(Cl)c3cccnc3c2O)CC1 (centres undefined)	SKKanGAS inh 101
Fc1ccc(NC(=S)Nc2ccc(F)c(Cl)c2)cc1Cl	SKKanGAS inh 64 (no result: ARFGAP1 inh, ASAP1 GAP inh, sPLA2-III inh)
Cc1ccccc1Nc1c(-c2ccccn2)nc2c(C)cccn12	SKKanGAS inh 81.1
CCn1cc([N+](=O)[O-])c(C(=O)N2N=C(c3ccc4ccccc4c3)CC2c2ccccc2O)n1 (centres undefined)	none
Cc1cc(C)n(Cc2ccc(Cl)cc2Cl)c(=O)c1S(=O)(=O)c1ccccc1	SKKanGAS inh 57
CC(C)Nc1ncnc2c1ncn2[C@H]1CN(Cc2ccc3c(c2)OCO3)C[C@@H](CO)O1	none (no result: SKKanGAS inh, Calb FLC)
